pIC50: −log10 of the molar value. The source made the active and inactive calls. The calls are words filed in the database; no cut-off is given here.
Tests used:
Jurkat [1] = assay: Inhibition of heat-induced HSP70 expression in human Jurkat cells at 50 ug/mL treated for 1 hr before heat induction by Western blot; type: functional, cell-based
[2] = molecular target: Heat shock protein beta-1 (Homo sapiens) (UniProt P04792); assay: Enhancement of HSP27 Ser78 phosphorylation in human HeLa cells at 50 ug/mL treated for 1 hr; type: cell-based
Sequence of Heat shock protein beta-1 (Homo sapiens) (P04792 whole entry): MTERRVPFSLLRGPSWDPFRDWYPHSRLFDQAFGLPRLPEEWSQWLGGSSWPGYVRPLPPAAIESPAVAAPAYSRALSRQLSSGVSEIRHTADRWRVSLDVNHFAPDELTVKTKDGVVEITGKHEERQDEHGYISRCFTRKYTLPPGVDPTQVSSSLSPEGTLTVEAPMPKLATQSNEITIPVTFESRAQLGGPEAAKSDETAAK
In short: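 HeLa cells in DMEM + 10% calf serum, exponentially growing, exposed 1 h to 50 μg/ml compound; total cell extracts probed by Western blot with rabbit antibody to human HSP27 phospho-Ser78, alkaline phosphatase-conjugated goat anti-rabbit secondary, colorimetric detection.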

[3] = Inhibition of CK2 assessed as level of ATP utilized by luciferase-based bioluminescence assay
[4] = Inhibition of CAMK2 assessed as level of ATP utilized by luciferase-based bioluminescence assay
Jurkat [5] = assay: Inhibition of heat-induced increase in nuclear HSF1 protein level in human Jurkat cells at 50 ug/mL treated for 1 hr before heat induction by Western blot; type: functional, cell-based
In short: (§1)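 Cells were pretreated with compound for 1 h, then heat-shocked at 43 °C for 30 min. Nuclear extracts, the same ones prepared for EMSA, were analysed by Western blot with rabbit anti-HSF1 and goat anti-rabbit HRP, with chemiluminescent detection. Nuclear HSF1 level was read from band intensity. The phosphorylation state was read as reduced gel mobility of the HSF1 band.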

HeLa [6] = assay: Inhibition of heat-induced increase in nuclear HSF1 protein level in human HeLa cells at 50 ug/mL treated for 1 hr before heat induction by Western blot; type: functional, cell-based; in short: as §1
Jurkat [7] = assay: Inhibition of heat-induced increase in nuclear HSF1 protein phosphorylation in human Jurkat cells assessed as decrease in protein mobility at 50 ug/mL treated for 1 hr before heat induction by EMSA; type: functional, cell-based; in short: as §1
HeLa [8] = assay: Inhibition of heat-induced increase in nuclear HSF1 protein phosphorylation in human HeLa cells assessed as decrease in protein mobility at 50 ug/mL treated for 1 hr before heat induction by EMSA; type: functional, cell-based; in short: as §1

Row | Compound | Activity (Jurkat [1]) | Activity [2] | pIC50 [3] | pIC50 [4] | Activity (Jurkat [5]) | Activity (HeLa [6]) | Activity (Jurkat [7]) | Activity (HeLa [8])
1 | COc1cc(-c2oc3cc(O)cc(O)c3c(=O)c2O)ccc1O [ISORHAMNETIN] | Active | inactive | 6.30 | 6.04 |  |  |  | 
2 | O=C(O)COc1c(-c2ccc(O)c(O)c2)oc2cc(O)cc(O)c2c1=O | inactive | inactive | 5.61 | < 4.00 |  |  |  | 
3 | O=C(O)COc1cc(O)c2c(=O)c(O)c(-c3ccc(O)c(O)c3)oc2c1 | inactive | inactive | 5.01 | 5.03 |  |  |  | 
4 | COc1ccc(-c2oc3cc(O)cc(O)c3c(=O)c2O)cc1O [TAMARIXETIN] |  | inactive | < 4.00 | 4.79 |  |  |  | 
5 | COC(=O)COc1cc(O)c2c(=O)c(O)c(-c3ccc(O)c(O)c3)oc2c1 | Active | Active | 6.07 | 5.04 |  |  |  | 
6 | COc1cc(O)cc2oc(-c3ccc(O)c(O)c3)c(O)c(=O)c12 | inactive | inactive | < 4.00 | 5.40 |  |  |  | 
7 | COc1c(-c2ccc(O)c(O)c2)oc2cc(O)cc(O)c2c1=O [3-O-METHYLQUERCETIN] | inactive | inactive | 6.08 | < 4.00 |  |  |  | 
8 | COC(=O)COc1cc(O)cc2oc(-c3ccc(O)c(O)c3)c(O)c(=O)c12 | inactive | inactive | < 4.00 | 4.16 |  |  |  | 
9 | COC(=O)COc1cc(-c2oc3cc(O)cc(O)c3c(=O)c2O)ccc1O | Active | inactive | 4.28 | 5.20 |  |  |  | 
10 | COc1cc(O)c2c(=O)c(O)c(-c3ccc(O)c(O)c3)oc2c1 [RHAMNETIN] | Active | Active | 5.01 | 5.05 |  |  |  | 
11 | O=c1c(O)c(-c2ccc(O)c(O)c2)oc2cc(O)cc(O)c12 [QUERCETIN] | Active | Active | 5.25 | 5.48 | inactive | inactive | Active | Active
